Screening data as filed in PubChem BioAssay.
OXTR potentiator: potentiators of human oxytocin receptor; actives 0.061% (n = 320,000); CHO-OTR cells, Fluo-8 calcium fluorescence, potentiator mode; 0% = oxytocin EC15, 100% = EC100; P30559; activation, % at 3 µM;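 active = activation above that plate's cutoff, the mean activation of tested compounds plus 3 SD, cut at about 6.6% in these data, passing the limit was not always enough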;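 also: 100% uses oxytocin at 75 nM as the full agonist control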
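Assay system: CHO cell line stably expressing human OTR | Also added: Oxytocin at about EC15, sub-maximal agonist stimulus | Times: Compound 6 min at room temperature before oxytocin, 100 s read | Measured by: Fluo-8 intracellular calcium fluorescence, ex 470-495, em 515-575 nm | Controls: EC15 oxytocin alone as 0%, 75 nM oxytocin as 100%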
OX1R antag-1: human HCRTR1 antagonism; O43613; CHO/OX1R cells, Fluo-8 calcium fluorescence, orexin A; inhibition, % at 5 µM; actives 0.43% (n = 330,000); AID 434989;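 active = inhibition above its plate's threshold, mean inhibition of all tested compounds on the plate plus 3 SD, cut at about 37% in these data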;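 also: 0% = orexin A challenge wells and 100% = SB-334867-A antagonist wells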
Target sequence (O43613 whole entry, looked up): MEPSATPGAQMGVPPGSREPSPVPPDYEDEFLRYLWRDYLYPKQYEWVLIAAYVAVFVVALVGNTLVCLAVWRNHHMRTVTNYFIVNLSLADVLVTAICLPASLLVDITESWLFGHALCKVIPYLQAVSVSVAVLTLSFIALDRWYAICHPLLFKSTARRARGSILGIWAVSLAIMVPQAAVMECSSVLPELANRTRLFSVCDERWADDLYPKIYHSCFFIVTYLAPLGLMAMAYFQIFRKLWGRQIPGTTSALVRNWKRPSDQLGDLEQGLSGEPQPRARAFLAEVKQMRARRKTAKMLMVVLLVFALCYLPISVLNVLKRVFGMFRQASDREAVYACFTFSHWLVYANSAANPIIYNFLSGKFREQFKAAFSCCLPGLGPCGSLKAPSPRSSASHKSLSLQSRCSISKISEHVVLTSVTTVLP
OXTR ag: human OXTR agonism. P30559. CHO-OTR cells, Fluo-8 calcium fluorescence; normalized: DMSO 0%, oxytocin 100%. activation, % at 3 µM. actives 0.32% (n = 320,000). AID 2435;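 active = activation above the mean of all tested compounds plus 3 SD, cutoff set per screening run, cut at about 20% in these data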;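 also: peak over basal fluorescence ratio from a 100 s FLIPR kinetic read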
OX1R antag-2: OX1R (human) antagonism; O43613; inhibition, % at 6.6 µM; AID 485270; OX1R-expressing cells, FRET antagonist read-out; actives 1.8% (n = 330,000); in the data active = inhibition mostly above about 38%, no sharp cut-off; inactive = mostly below about 40%;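 also: 0% = agonist challenge alone and 100% = reference antagonist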
CHO parental Ca: counter-screen for OX1R antagonists: effect in parental CHO cells; parental CHO-K1, ATP-induced calcium, Fluo-8 fluorescence; inhibition, % at 5.6 µM; actives 0.63% (n = 330,000); AID 463079;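 active = inhibition above that plate's mean sample inhibition plus 3 SD, cut at about 26% in these data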;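 also: 0% = ATP-challenged DMSO wells and 100% = DMSO wells without ATP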
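Measured by: calcium-sensitive Fluo-8 fluorescence / Test system: CHO parental line / Controls: ATP-challenged DMSO wells low, unchallenged DMSO wells high / Measure: % inhibition / Compound: single nominal dose of 5.6 µM per compound / Replicates: single well per compound, no replicates / Reagent: ATP as calcium-mobilizing challenge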
V1aR counter: activates human V1a receptor in oxytocin agonist counter-screen. P37288. CHO-V1R cells, Fluo-8 calcium fluorescence, agonist mode; 0% DMSO, 100% 3 nM vasopressin. activation, % at 3 µM. actives 0.25% (n = 320,000);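 active = activation above the mean activation of all tested compounds plus 3 SD, per screening run, cut at about 20% in these data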;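 also: signal is peak over basal fluorescence ratio across a 100 second FLIPR read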
OX1R HTRF confirm: confirmation of human orexin 1 receptor antagonists, HTRF format; shares compounds with OX1R antag-2; OX1R-expressing cells, HTRF antagonist assay; inhibition, % at 6.6 µM; actives 49% (n = 1,800); AID 492964; in the data active = inhibition above about 55%;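 also: CHO cells expressing OX1R stimulated with orexin A at about EC80; 0% = agonist challenge alone and 100% = reference antagonist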
CHO-K1 HTRF cnt: counter-screen: parental CHO-K1 HTRF response. inhibition, % at 6.6 µM. shares compounds with OX1R antag-2. AID 493232. actives 48% (n = 1,800). parental CHO-K1 cells, HTRF counterscreen; in the data active = inhibition above about 17%;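 also: 0% = agonist challenge with vehicle and 100% = vehicle alone without agonist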
* hit, by the source's call. Compounds with a hit are over-represented: about 2.7% of the library has one in this group of screens.

What do the screens show for `COc1cccc(C(=O)N(Cc2nc(-c3cccc(C)c3)no2)C(C)C)c1OC`?
OXTR potentiator: -21; OX1R antag-1: 11; OXTR ag: 1; OX1R antag-2: 81*; CHO parental Ca: -13; V1aR counter: 1; OX1R HTRF confirm: 69*; CHO-K1 HTRF cnt: -9

How did COc1ccccc1/C=C/C=N/n1c(C)nnc1C do in these assays?
OXTR potentiator: -19; OX1R antag-1: -6; OXTR ag: -1; OX1R antag-2: -3; CHO parental Ca: -5; V1aR counter: 0

What do the screens show for `CCN(c1ccccc1)S(=O)(=O)c1ccc(Cl)c(NC(=O)CNCc2ccccc2OC)c1`?
OXTR potentiator: -8; OX1R antag-1: 4; OXTR ag: 4; OX1R antag-2: 17; CHO parental Ca: -21; V1aR counter: 1

What do the screens show for `C=CCC1(CC=C)CCCN1C(=O)c1cc(COc2ccccc2SC)on1`?
OXTR potentiator: -17; OX1R antag-1: -16; OXTR ag: 3; OX1R antag-2: 16; CHO parental Ca: 21; V1aR counter: 1

What do the screens show for `Cc1ccc(C(=O)NCCC(=O)N2CCCC2)cc1`?
OXTR potentiator: 4; OX1R antag-1: -11; OXTR ag: 1; OX1R antag-2: -4; CHO parental Ca: -3; V1aR counter: 1

Results for C/C(O)=c1/cnc2nc3ccccc3n2c1=O ?
OXTR potentiator: 2; OX1R antag-1: -1; OXTR ag: -2; OX1R antag-2: 8; CHO parental Ca: -11; V1aR counter: -1

How did CC(=O)c1sc(N/N=C\c2c(O)ccc3ccccc23)nc1C do in these assays?
OXTR potentiator: -8; OX1R antag-1: -2; OXTR ag: 9; OX1R antag-2: 85*; CHO parental Ca: 2; V1aR counter: 6; OX1R HTRF confirm: 58*; CHO-K1 HTRF cnt: 7

How did O=C(c1cc(Br)c(Br)s1)N1CCN(c2ccccn2)CC1 do in these assays?
OXTR potentiator: -9; OX1R antag-1: -26; OXTR ag: 2; OX1R antag-2: 24; CHO parental Ca: -12; V1aR counter: 5

How did C=CCn1c(-c2cccs2)nc2ccccc21 do in these assays?
OXTR potentiator: -11; OX1R antag-1: -14; OXTR ag: -3; OX1R antag-2: 52; CHO parental Ca: -7; V1aR counter: -1

What do the screens show for `CCC(C)NC(=O)CSc1nnc(-c2cc(OC)c(OC)c(OC)c2)c(-c2cc(OC)c(OC)c(OC)c2)n1` (configuration not stated)?
OXTR potentiator: -6; OX1R antag-1: -46; OXTR ag: 0; OX1R antag-2: 10; CHO parental Ca: -23; V1aR counter: 1

How did Cc1cccc(C)c1NC(=O)CN(C)C(=O)c1ccccc1OCc1ccc(F)cc1 do in these assays?
OXTR potentiator: -1; OX1R antag-1: -23; OXTR ag: -1; OX1R antag-2: 6; CHO parental Ca: -18; V1aR counter: -1

How did O=C(/C=C/c1ccc([N+](=O)[O-])cc1)NCc1cccnc1 do in these assays?
OXTR potentiator: -13; OX1R antag-1: -3; OXTR ag: 1; OX1R antag-2: 104*; CHO parental Ca: 3; V1aR counter: 0; OX1R HTRF confirm: 35; CHO-K1 HTRF cnt: 36*

How did Cc1c(NS(=O)(=O)c2cccc(C(=O)NCc3ccc(Cl)cc3)c2)c(=O)n(-c2ccccc2)n1C do in these assays?
OXTR potentiator: -10; OX1R antag-1: 24; OXTR ag: -2; OX1R antag-2: 84*; CHO parental Ca: -24; V1aR counter: 3; OX1R HTRF confirm: 84*; CHO-K1 HTRF cnt: 0

How did COc1ccc(N(CC(=O)NCc2ccc(F)cc2)C(=O)c2snc(C(N)=O)c2N)cc1OC do in these assays?
OXTR potentiator: -2; OX1R antag-1: -22; OXTR ag: 1; OX1R antag-2: 4; CHO parental Ca: -16; V1aR counter: -1

What do the screens show for `CCOC(=O)N1CCC(NC(=O)C(NS(=O)(=O)c2cccc3nsnc23)c2ccccc2)CC1` (configuration not stated)?
OXTR potentiator: -22; OX1R antag-1: -27; OXTR ag: -1; OX1R antag-2: 91*; CHO parental Ca: -15; V1aR counter: -2; OX1R HTRF confirm: 34; CHO-K1 HTRF cnt: 13

What do the screens show for `CCOc1cc(NCCN2CCOCC2)c([N+](=O)[O-])cc1OCC`?
OXTR potentiator: -3; OX1R antag-1: -26; OXTR ag: 0; OX1R antag-2: 91*; CHO parental Ca: -7; V1aR counter: 0; OX1R HTRF confirm: 38; CHO-K1 HTRF cnt: 49*

Results for CCCCCCC[N+](CC)(CC)CCCCc1ccc(Cl)cc1 ?
OXTR potentiator: -15; OX1R antag-1: -9; OXTR ag: -2; OX1R antag-2: 14; CHO parental Ca: -3; V1aR counter: 0

How did O=C(CCN1C(=O)c2cccc3cccc(c23)C1=O)NCC1CCCO1 (configuration not stated) do in these assays?
OXTR potentiator: -3; OX1R antag-1: -15; OXTR ag: 1; OX1R antag-2: 92*; CHO parental Ca: 10; V1aR counter: 0; OX1R HTRF confirm: 49; CHO-K1 HTRF cnt: 40*

How did CN=C1S/C(=C\c2cccc(Cl)c2Cl)C(=O)N1C do in these assays?
OXTR potentiator: -5; OX1R antag-1: -29; OXTR ag: -3; OX1R antag-2: 10; CHO parental Ca: -25; V1aR counter: -1

What do the screens show for `Cc1cc(C)nc(NC(=O)c2ccc([N+](=O)[O-])o2)n1`?
OXTR potentiator: -11; OX1R antag-1: 7; OXTR ag: 0; OX1R antag-2: 78*; CHO parental Ca: -6; V1aR counter: -1; OX1R HTRF confirm: 36; CHO-K1 HTRF cnt: 80*

How did O=C1c2cccc3cccc(c23)C(=O)N1/N=C/c1ccc(O)cc1O do in these assays?
OXTR potentiator: -4; OX1R antag-1: -7; OXTR ag: 1; OX1R antag-2: 99*; CHO parental Ca: -1; V1aR counter: 0; OX1R HTRF confirm: 41; CHO-K1 HTRF cnt: 64*
